The subject of data set [1] is J774. Nature of the data set: Inhibition of LPS-stimulated iNOS protein expression in mouse J774 cells at 100 uM by Western blot analysis.
The test system of data set [2] is J774. Kind of data set: Inhibition of LPS-stimulated IL-6 production in mouse J774 cells at 100 uM by ELISA. A general note: In an ELISA, binding on a coated surface is turned into a signal by an enzyme label.
The test system of data set [3] is J774. Kind of data set: Cytotoxicity against mouse J774 cells at 100 uM by XTT assay. The settings on record: j774, 100 µM. The data set is classed as cell-based. The essentials: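 Confluent J774 monolayers were exposed to compound under the same conditions as the anti-inflammatory assays. Viability was read as mitochondrial dehydrogenase reduction of XTT to formazan.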
(In general: Formazan colour is commonly taken as a measure of viable cells.)

The subject of data set [4] is J774. Kind of data set: Inhibition of LPS-stimulated iNOS protein expression in mouse J774 cells at 10 uM by Western blot analysis. On the technique in general: A western blot detects proteins with antibodies after separation by electrophoresis.
Data set [5] has as its system J774. Nature of the data set: Inhibition of LPS-stimulated IL-6 production in mouse J774 cells at 10 uM by ELISA.
Data set [6] has as its system J774. Kind of data set: Antiinflammatory activity in mouse J774 cells assessed as inhibition of LPS-induced NO production at 10 uM by Griess reaction. The data set is classed as functional. The essentials: (§1)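 Confluent J774 macrophages, grown 72 h in 24-well plates, were stimulated with LPS in fresh medium containing compound. Nitrite was quantified against a sodium nitrite standard. Results were given as % inhibition versus LPS alone, mean ± S.E.M.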

For data set [7], the system named is J774. Nature of the data set: Antiinflammatory activity in mouse J774 cells assessed as inhibition of LPS-induced NO production at 100 uM by Griess reaction. The data set is classed as functional. The essentials:
as §1

Data set [8] has as its system J774. Kind of data set: Antiinflammatory activity in mouse J774 cells assessed as inhibition of LPS-induced COX-2 protein expression at 100 uM by Western blot.
Data set [9] has as its system J774. Kind of data set: Antiinflammatory activity in mouse J774 cells assessed as inhibition of LPS-induced COX-2 protein expression at 10 uM by Western blot.
Data set [10] concerns the target Transcription factor p65 (Mus musculus) (UniProt Q04207). Nature of the data set: Inhibition of NF-kB p65 nuclear translocation in LPS-stimulated mouse J774 cells at 100 uM by Western blot analysis. Format: cell-based. The essentials:
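J774 murine macrophages were grown in DMEM glutamax-I with 10% heat-inactivated FBS and antibiotics for 72 h to confluence, then given compound with LPS in fresh medium. Nuclear extracts were made by hypotonic lysis followed by high-salt extraction of the nuclei. 20 µg protein was run on 10% SDS-PAGE and blotted onto nitrocellulose. Blots were probed with anti-p65 and an HRP secondary antibody, and chemiluminescence was quantified. Results are mean ± SEM.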

The target is the same in data set [11]. Kind of data set: Inhibition of NF-kB p65 nuclear translocation in LPS-stimulated mouse J774 cells by Western blot analysis. Format: cell-based. The settings on record: concentration not given here. The gist of the method: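 Nuclear extracts were prepared from LPS-treated J774 cells using hypotonic buffer A followed by high-salt buffer C (420 mM NaCl). Extract protein (20 µg) was run on 10% SDS-PAGE, blotted, and probed with anti-NF-κB p65 antibody, then detected by chemiluminescence.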

Data set [12] deals with J774. Kind of data set: Inhibition of LPS-stimulated iNOS mRNA expression in mouse J774 cells by RT-PCR analysis. The data set is classed as functional. The essentials: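 J774 cells were incubated for 3 h with LPS plus compound. Total RNA was extracted and reverse-transcribed, then run by real-time PCR for 40 cycles (95 °C 15 s / 60 °C 1 min), in duplicate. iNOS mRNA was quantified from a standard curve built with LPS-stimulated J774 RNA and normalised to GAPDH.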

Transcription factor p65 (Mus musculus), sequence (Q04207 whole entry): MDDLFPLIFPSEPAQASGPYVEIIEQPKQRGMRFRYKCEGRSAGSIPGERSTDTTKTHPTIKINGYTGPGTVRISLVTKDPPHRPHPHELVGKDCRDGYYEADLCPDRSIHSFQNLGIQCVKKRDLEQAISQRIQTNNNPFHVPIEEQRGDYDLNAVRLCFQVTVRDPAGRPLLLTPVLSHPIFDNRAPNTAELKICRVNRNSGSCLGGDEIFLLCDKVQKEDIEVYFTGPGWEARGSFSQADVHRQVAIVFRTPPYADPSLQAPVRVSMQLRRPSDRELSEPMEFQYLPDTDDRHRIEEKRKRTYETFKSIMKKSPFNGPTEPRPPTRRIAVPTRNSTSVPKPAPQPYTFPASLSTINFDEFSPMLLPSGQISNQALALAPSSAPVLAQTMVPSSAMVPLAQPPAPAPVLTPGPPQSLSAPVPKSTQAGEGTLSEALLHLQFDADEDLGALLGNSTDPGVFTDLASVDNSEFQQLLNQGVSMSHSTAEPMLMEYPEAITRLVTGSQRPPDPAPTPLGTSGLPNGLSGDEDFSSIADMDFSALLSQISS

For the compound `Cc1cc(O)cc2oc(=O)cc(C)c12`, the inhibition at 100 µM is 74.3% with J774 [1], 66.4% in the data set on J774 [2], 71% in the data set with J774 [7] and -17.5% in the data set with J774 [8]. For the same compound, the Activity entry in the data set on J774 [3] is “Non-toxic”. For the same compound, the inhibition at 10 µM in the data set with J774 [4] was -19.7%; in the data set on J774 [5], 14.5%; in the data set with J774 [6] it was -8.6%; with J774 [9], -14.8%.
With `S=C(S)N1CCCC1` [PYRROLIDINE DITHIOCARBAMATE], in the data set on J774 [1], the inhibition at 100 µM is 97%. Further, the inhibition in [10] came to 95%.
`Cc1c(C)c2c(C)cc(O)cc2oc1=O`: the inhibition at 100 µM with J774 [1] amounted to 94.7%; with J774 [2], 92.2%; with J774 [7] it was 92.4%; in the data set on J774 [8], 11.1%. Further, in the data set on J774 [3], the Activity result is on record as “Non-toxic”. The inhibition at 10 µM is 49.6% with J774 [4], 51.8% with J774 [6] and -31.7% with J774 [9]. Besides, in data set [11], the inhibition is 65%. Further, the “inhibition (INH)” value in the data set on J774 [12] is given as 50%.
As for `CCCc1cc(=O)oc2cc(O)ccc12`, the inhibition at 100 µM in the data set with J774 [1] stood at 89.7%; with J774 [2], 88.9%; in the data set on J774 [7], 67.6%; in the data set on J774 [8], 25%. The Activity entry with J774 [3] is “Non-toxic”. Also, the inhibition at 10 µM is 25.3% in the data set on J774 [4], 25.4% with J774 [5], 25.3% in the data set with J774 [6] and -11.1% with J774 [9].
As for `O=c1cc(-c2ccccc2)c2ccc(O)cc2o1`, the inhibition at 100 µM is 93% with J774 [1], 95.7% in the data set on J774 [2], 85% in the data set with J774 [7] and -0.4% with J774 [8]. In addition, the Activity result in the data set on J774 [3] was “Non-toxic”. In addition, the figures for the inhibition at 10 µM with J774 [4], in the data set on J774 [6] and in the data set with J774 [9] were 46.5%, 54.8% and -47.1%, respectively.
`CCc1c(C)c2ccc(O)c(C)c2oc1=O`: the inhibition at 100 µM came to 65.2% in the data set with J774 [1], 94.9% in the data set with J774 [2], 87% in the data set with J774 [7] and 21% with J774 [8]. Further, the Activity result with J774 [3] was “Non-toxic”. In addition, the inhibition at 10 µM in the data set with J774 [4] is 18.9%; in the data set on J774 [5], 26.1%; with J774 [6], 46.5%; in the data set with J774 [9], -36.8%.
On to `O=c1cc(-c2ccccc2F)c2ccc(O)cc2o1`, for which the inhibition at 100 µM in the data set with J774 [1] is 95.4%; with J774 [2], 92.7%; in the data set with J774 [7], 87.5%; in the data set on J774 [8], -16.6%. Besides, in the data set on J774 [3], the Activity entry was “Non-toxic”. Besides, the inhibition at 10 µM in the data set with J774 [4] was 48.8%; with J774 [5], 0.3%; in the data set with J774 [6] it was 50.4%; in the data set on J774 [9], -34.7%.
For the compound `Cc1c(C)c2ccc(O)cc2oc1=O`, the inhibition at 100 µM in the data set with J774 [1] is 85.5%; in the data set on J774 [2], 85.7%; with J774 [7], 88.9%; in the data set on J774 [8], 3.7%. Also, in the data set with J774 [3], the Activity entry was “Non-toxic”. The inhibition at 10 µM with J774 [4] was 28.6%; in the data set with J774 [5], 16.7%; in the data set with J774 [6], 37.6%; in the data set on J774 [9] it was -57.7%. In addition, the inhibition in data set [11] came out at 65%. Moreover, the “inhibition (INH)” value in the data set on J774 [12] worked out at 50%.
Take `Cc1cc(=O)oc2cc(O)ccc12` [HYMECROMONE]: the inhibition at 100 µM in the data set with J774 [1] worked out at 61.8%; in the data set with J774 [2], 44.1%; with J774 [7], 42.9%; in the data set with J774 [8], 22.7%. Also, the Activity entry in the data set with J774 [3] was “Non-toxic”. Also, the inhibition at 10 µM with J774 [4] is 22.1%; with J774 [5] it was 4.6%; in the data set on J774 [6], -14.2%; with J774 [9], 3.2%.
`O=c1ccc2ccc(O)cc2o1` [UMBELLIFERONE]: the inhibition at 100 µM with J774 [1] was 47.2%; in the data set with J774 [2], 34.1%; in the data set with J774 [7], 64.4%; in the data set on J774 [8], -20.4%. In addition, the Activity result in the data set on J774 [3] is “Non-toxic”. The inhibition at 10 µM is 10% in the data set with J774 [4], 3.2% with J774 [5], 5.5% in the data set with J774 [6] and -17.2% in the data set on J774 [9].
In the case of `COc1c(O)ccc2c(-c3ccccc3)cc(=O)oc12`, the inhibition at 100 µM is 84.6% in the data set with J774 [1], 46.9% in the data set with J774 [2], 81.8% in the data set with J774 [7] and -34.7% with J774 [8]. Also, in the data set on J774 [3], the Activity entry is reported as “Non-toxic”. Besides, the inhibition at 10 µM in the data set with J774 [4] was 55.9%; in the data set on J774 [6], 71.5%; in the data set with J774 [9] it was -59.1%.
With `Cc1cc(O)cc2oc(=O)ccc12`, the inhibition at 100 µM with J774 [1] is 86.2%; in the data set with J774 [2] it was 4.2%; in the data set with J774 [7], 80%; in the data set on J774 [8], -60.4%. For the same compound, the Activity entry with J774 [3] is “Non-toxic”. Further, the inhibition at 10 µM is 2.7% in the data set on J774 [4], 9.2% in the data set with J774 [6] and -44.1% with J774 [9].
Regarding `CCc1c(C)c2ccc(O)cc2oc1=O`, the inhibition at 100 µM is 91% in the data set with J774 [1], 92.3% with J774 [7] and -73.2% in the data set on J774 [8]. Further, the Activity result with J774 [3] was “Non-toxic”. Moreover, the inhibition at 10 µM in the data set on J774 [4] is 7.5%; in the data set with J774 [5], 27.9%; in the data set on J774 [6] it was 43.3%; in the data set with J774 [9], -29.9%. Also, the inhibition in data set [11] worked out at 65%. Further, the “inhibition (INH)” value in the data set on J774 [12] stood at 50%.
For `Cc1c(F)c(=O)oc2cc(O)ccc12`, the inhibition at 100 µM in the data set with J774 [1] was 53%; in the data set on J774 [2] it was 38.1%; in the data set on J774 [7], 62.8%; in the data set with J774 [8], -25.1%. Besides, the Activity entry with J774 [3] is listed as “Non-toxic”. The inhibition at 10 µM was 46.5% with J774 [4], 21.2% in the data set with J774 [5], 7.4% in the data set with J774 [6] and -2.2% with J774 [9].
As for `CCCc1cc(=O)oc2c(OC)c(O)ccc12`, the inhibition at 100 µM was determined as 74.6% in the data set on J774 [1], 73.4% in the data set with J774 [2], 83.7% in the data set on J774 [7] and 8.6% with J774 [8]. Moreover, the Activity entry with J774 [3] is on record as “Non-toxic”. Besides, the inhibition at 10 µM is 13.4% in the data set with J774 [4], 11% in the data set on J774 [5], 57% in the data set on J774 [6] and -38.9% in the data set with J774 [9].
Turning to `COc1c(O)ccc2c(C)c(F)c(=O)oc12`, the inhibition at 100 µM in the data set on J774 [1] is 86.2%; with J774 [2], 14.8%; in the data set with J774 [7], 50.2%; in the data set on J774 [8], -36.8%. Besides, in the data set with J774 [3], the Activity result is recorded as “Non-toxic”. Also, the inhibition at 10 µM is 2.7% in the data set with J774 [4], 10.7% in the data set with J774 [5], 15.8% with J774 [6] and -15.4% in the data set with J774 [9].
For `Cc1cc(=O)oc2c(C)c(O)ccc12`, the inhibition at 100 µM turned out to be 61.4% in the data set with J774 [1], 82.8% with J774 [2], 65.7% with J774 [7] and 7.8% with J774 [8]. For the same compound, the Activity result in the data set on J774 [3] is “Non-toxic”. In addition, the inhibition at 10 µM stood at 20.1% with J774 [4], 17.5% with J774 [5], 17.3% in the data set on J774 [6] and 2.3% in the data set on J774 [9].
As to `CCCc1cc(=O)oc2cc(O)cc(C)c12`, the inhibition at 100 µM in the data set with J774 [1] is 87.8%; in the data set with J774 [2], 54.3%; in the data set on J774 [7], 62.5%; with J774 [8], -45.6%. In addition, the Activity entry in the data set with J774 [3] was “Non-toxic”. Besides, the inhibition at 10 µM is 7.8% with J774 [4], 12.2% with J774 [5], 38.5% with J774 [6] and -6.8% with J774 [9].

One may read the inhibition as the change of the read-out against control, counted positive when it falls.
